From ChEMBL document CHEMBL1132577, “Conformational preferences in a benzodiazepine series of potent nonpeptide fibrinogen receptor antagonists” (J Med Chem, 1999) come the findings set out here.

SMILES strings stand for the structures.

The species entered for assay [1] is Homo sapiens. Put plainly: Inhibition of ADP-induced platelet aggregation in human platelet-rich plasma. In kind it is functional, organism-based.
Assay [2] concerns the target Integrin alpha-IIb/beta-3 (Homo sapiens, UniProt P05106+P08514). As to the kind of experiment: Fibrinogen receptor binding affinity was determined by assaying for inhibition of [3H]1 binding to purified Fibrinogen Receptor isolated from human platelets and reconstituted in liposomes. Summed up: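 Competition binding of the tritiated ligand [³H]-1 to the fibrinogen receptor glycoprotein complex GPIIb/IIIa, purified from human platelets and reconstituted into liposomes. The read-out is inhibition of radioligand binding.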

Chain of Integrin alpha-IIb/beta-3 (P05106 27-788 limits assumed): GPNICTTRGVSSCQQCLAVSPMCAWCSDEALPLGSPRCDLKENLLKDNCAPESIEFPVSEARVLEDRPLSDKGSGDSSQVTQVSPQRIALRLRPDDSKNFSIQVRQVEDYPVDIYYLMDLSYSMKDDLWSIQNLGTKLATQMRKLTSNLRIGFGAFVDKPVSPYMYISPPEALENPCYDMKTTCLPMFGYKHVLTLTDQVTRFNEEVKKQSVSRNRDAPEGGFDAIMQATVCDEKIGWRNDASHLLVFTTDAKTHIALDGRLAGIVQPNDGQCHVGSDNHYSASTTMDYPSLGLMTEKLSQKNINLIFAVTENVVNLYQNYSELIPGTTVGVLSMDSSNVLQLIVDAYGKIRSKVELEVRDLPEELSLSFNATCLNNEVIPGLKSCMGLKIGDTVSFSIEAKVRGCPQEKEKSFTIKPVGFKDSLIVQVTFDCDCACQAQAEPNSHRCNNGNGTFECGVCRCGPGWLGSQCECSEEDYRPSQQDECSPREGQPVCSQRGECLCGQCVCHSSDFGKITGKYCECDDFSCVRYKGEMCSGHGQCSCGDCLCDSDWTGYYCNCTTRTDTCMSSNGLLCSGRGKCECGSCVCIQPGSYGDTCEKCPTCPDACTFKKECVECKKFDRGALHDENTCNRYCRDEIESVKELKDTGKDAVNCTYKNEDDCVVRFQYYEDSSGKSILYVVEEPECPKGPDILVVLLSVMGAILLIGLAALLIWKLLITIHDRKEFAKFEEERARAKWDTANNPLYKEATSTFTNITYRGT
Chain of Integrin alpha-IIb/beta-3 (P08514 32-887 limits assumed): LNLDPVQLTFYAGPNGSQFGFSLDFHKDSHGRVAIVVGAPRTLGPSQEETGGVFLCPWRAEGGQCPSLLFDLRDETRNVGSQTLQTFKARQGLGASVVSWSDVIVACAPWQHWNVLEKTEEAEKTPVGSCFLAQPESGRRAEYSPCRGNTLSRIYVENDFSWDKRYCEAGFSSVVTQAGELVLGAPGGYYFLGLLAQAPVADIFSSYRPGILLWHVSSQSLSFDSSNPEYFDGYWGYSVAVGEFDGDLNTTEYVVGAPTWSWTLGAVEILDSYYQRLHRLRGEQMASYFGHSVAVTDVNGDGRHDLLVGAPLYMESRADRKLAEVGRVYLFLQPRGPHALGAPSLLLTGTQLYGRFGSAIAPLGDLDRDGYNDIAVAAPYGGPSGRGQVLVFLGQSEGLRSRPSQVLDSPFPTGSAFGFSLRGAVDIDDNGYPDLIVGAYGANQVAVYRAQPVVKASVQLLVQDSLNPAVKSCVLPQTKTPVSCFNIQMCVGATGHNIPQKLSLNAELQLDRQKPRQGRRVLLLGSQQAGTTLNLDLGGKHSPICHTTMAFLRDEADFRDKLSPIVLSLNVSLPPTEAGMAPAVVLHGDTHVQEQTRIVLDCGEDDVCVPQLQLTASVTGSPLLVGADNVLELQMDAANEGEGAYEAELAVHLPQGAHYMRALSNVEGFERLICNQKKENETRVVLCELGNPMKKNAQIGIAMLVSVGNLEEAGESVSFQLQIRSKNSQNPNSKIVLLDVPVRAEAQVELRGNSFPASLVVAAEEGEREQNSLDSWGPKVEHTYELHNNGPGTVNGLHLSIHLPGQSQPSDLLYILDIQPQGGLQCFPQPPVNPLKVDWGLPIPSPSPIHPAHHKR
Chain of Integrin alpha-IIb/beta-3 (P08514 891-1039 limits assumed): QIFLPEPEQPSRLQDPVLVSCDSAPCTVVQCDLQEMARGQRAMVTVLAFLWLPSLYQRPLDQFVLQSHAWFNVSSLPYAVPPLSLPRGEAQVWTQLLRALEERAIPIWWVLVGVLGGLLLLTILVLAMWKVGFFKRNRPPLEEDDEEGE

For `N=C(N)c1ccc(NC(=O)c2cccc(NC(CC(=O)O)C(=O)O)c2)cc1` (configuration not stated), the IC50 in assay [1] is 4700 nM.

Turning to `N=C(N)c1ccc(NC(=O)c2ccc3c(c2)N[C@H](CC(=O)O)C(=O)N(CCc2ccccc2)C3)cc1`, the IC50 in assay [1] is 2200 nM. Further, the Ki in assay [2] was determined as 500 nM. On the same counts, the results for `CN(CCC1CCNCC1)C(=O)c1ccc2c(c1)NC(CC(=O)O)C(=O)N(CCc1ccccc1)C2` (configuration not stated) are 15 nM and 1.9 nM. `N=C(N)c1ccc(NC(=O)c2ccc3c(c2)NC(CC(=O)O)CCC3)cc1` (configuration not stated): it took 3900 nM to reach half-maximal inhibition in assay [1] (IC50). `CN(C(=O)c1ccc2c(c1)CN(CC(=O)O)C(=O)CC2)c1ccc(C(=N)N)cc1` showed an IC50 in assay [1] greater than 200000 nM. In assay [2], this compound yielded a Ki greater than 50000 nM. In the case of `N=C(N)c1ccc(C(=O)Nc2ccc3c(c2)NC(CC(=O)O)CN(CCc2ccccc2)C3=O)cc1` (configuration not stated), the IC50 in assay [1] was greater than 200000 nM.

Compound `O=C(O)CC1Nc2cc(CCCCC3CCNCC3)ccc2CN(CCc2ccccc2)C1=O` (configuration not stated) came in with an IC50 in assay [1] of 930 nM. Further, the Ki in assay [2] amounted to 80 nM. On the same counts, the results for `N=C(N)c1ccc(C(=O)Nc2ccc3c(c2)CN(CCC(=O)O)C(=O)CN3)cc1` are 2100 nM and 290 nM. The corresponding values for `N=C(N)c1ccc(NC(=O)c2ccc3c(c2)NC(CC(=O)O)CN(CCc2ccccc2)C3=O)cc1` (configuration not stated) are 8300 nM and 800 nM. Regarding `CN(C(=O)c1ccc2c(c1)CN(CCC(=O)O)C(=O)CC2)c1ccc(C(=N)N)cc1`, in assay [1], the IC50 is greater than 200000 nM. The compound also came in with a Ki in assay [2] of 22500 nM. Take `N=C(N)c1ccc(C(=O)Nc2ccc3c(c2)CN(CC(=O)O)C(=O)NC3)cc1`: the IC50 in assay [1] is 23000 nM. In the case of `O=C(O)CC1Nc2cc(/C=C\CCC3CCNCC3)ccc2CN(CCc2ccccc2)C1=O` (configuration not stated), the IC50 in assay [1] came out at 7400 nM. Further, in assay [2], affinity was put at a Ki of 750 nM. As to `N=C(N)c1ccc(NC(=O)c2ccc3c(c2)N[C@@H](CC(=O)O)C(=O)N(CCc2ccccc2)C3)cc1`, the IC50 in assay [1] came to 34 nM. The same compound yielded a Ki in assay [2] of 2 nM. On the same counts, the results for `N=C(N)c1ccc(C(=O)Nc2ccc3c(c2)CN(CC(=O)O)C(=O)CN3)cc1` are 3100 nM and 1200 nM. On the same counts, the results for `O=C(O)CC1Nc2cc(/C=C/CCC3CCNCC3)ccc2CN(CCc2ccccc2)C1=O` (configuration not stated) are 175 nM and 19 nM.

In turn, `N=C(N)c1ccc(C(=O)Nc2ccc3c(c2)NC(CC(=O)O)C(=O)N(CCc2ccccc2)C3)cc1` (configuration not stated) returned an IC50 in assay [1] of 130 nM. This compound displayed a Ki in assay [2] of 2 nM.

As to `N=C(N)c1ccc(NC(=O)c2ccc3c(c2)NC(CC(=O)O)CN(CCc2ccccc2)C3)cc1` (configuration not stated), in assay [1], the IC50 was found to be 3000 nM. Also, the affinity in assay [2], expressed as Ki, was 540 nM. The corresponding values for `O=C(O)CC1Nc2cc(C(=O)NCCC3CCNCC3)ccc2CN(CCc2ccccc2)C1=O` (configuration not stated) are 510 nM and 4.7 nM.

The IC50 is the concentration that inhibits the measured activity by half. A higher IC50 goes with a need for much substance. In general, Ki refers to a dissociation constant, usually derived from enzyme kinetics or from competition with a known ligand. A lower Ki goes with tighter binding.
